Data reported in paper PMC10013581 (Drug Design, Development and Therapy, 2023).
“And” between values parts separate entries of the source, which are not always exact repeats. Identical values can stand only once. Like-named read-outs stand apart in the source and are kept apart here.

Tests used:
[1] = cited from earlier work
[2] = no reference given, cited from earlier work
Safety evaluation = assay type: in vivo, human; conditions: single oral 300 mg
Outline: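 Each of the three dosing periods had 8 days of post-dose follow-up. Monitoring covered physical examination, vital signs, 12-lead ECG, haematology, urinalysis, biochemistry, coagulation and adverse events. Vital signs and ECG were taken within 1 h pre-dose, at 3 h ±30 min post-dose, and daily at other visits. Adverse events were graded by NCI CTCAE v5.0. All 18 dosed subjects formed the safety set.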

[3] = system: c-Met-dependent non-small cell lung cancer (NSCLC) and other tumor models; conditions: SCC244 at 10 mg/kg; cited from earlier work
[4] = assay type: in vivo, human
Outline: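 Three-period crossover in 18 healthy males aged 18–45 y with a 14-day washout. Dosing was fasted, or within 30 min of starting a high-fat/high-calorie or low-fat meal, with 240 mL water and no food for ≥4 h. EDTA plasma was sampled 0–168 h and assayed by LC-MS/MS (MRM, d6 internal standard). NCA gave parameters; log-transformed values were fitted by mixed-effects model for geometric mean ratios with 90% CI.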

[5] = single oral 300 mg, fasting, n=18
[6] = single oral 300 mg, high-fat meal, n=17
[7] = single oral 300 mg, low-fat meal, n=18
[8] = single oral 300 mg, n=17, bioavailability analysis set

CS(=O)(=O)CCNCc1ccc(-c2ccc3ncnc(Nc4ccc(OCc5cccc(F)c5)c(Cl)c4)c3c2)o1 [Lapatinib]
Bioavailability increase with a high-fat meal [1]: 161%
Bioavailability increase with a low-fat meal [1]: 80%

CCCS(=O)(=O)Nc1ccc(F)c(C(=O)c2c[nH]c3ncc(-c4ccc(Cl)cc4)cc23)c1F [vemurafenib]
Effect of high-fat meal (increase) ([1]; 960mg single dose): 3.7 fold

COc1cc2c(Nc3ccc(Br)cc3F)ncnc2cc1OCC1CCN(C)CC1 [vandetanib]
Effect of food on bioavailability [1]: unaffected by food

CNC(=O)c1cc(Oc2ccc(NC(=O)Nc3ccc(Cl)c(C(F)(F)F)c3)c(F)c2)ccn1 [regorafenib]
Bioavailability increase with a high-fat meal [1]: 48%
Bioavailability increase with a low-fat meal [1]: 36%

Cn1cc(-c2cnc3cnn(S(=O)(=O)c4cnc5ccc(-c6cnn(C)c6)cn45)c3c2)cn1 [SCC244]
Solubility in water [2]: practically insoluble in water
Biopharmaceutics Classification System (BCS) class ([2]; poor aqueous solubility but sufficient permeability): Class II
Solubility versus pH ([2]; weak base drug): declines greatly when the pH is higher than 1.2
Other tolerability assessments (laboratory parameters, vital signs, physical examination, 12-lead ECGs) (Safety evaluation; all meal conditions): No clinically significant abnormalities
SAEs or AEs leading to permanent discontinuation (Safety evaluation; all meal conditions): No SAEs or AEs leading to permanent discontinuation were reported
Incidence of AEs (subjects with any AE) (Safety evaluation; fasted, 12/18 subjects): 66.7%
Incidence of AE blood fibrinogen decreased (Safety evaluation; fasting, n=18): 16.7% (3)
Incidence of AE dizziness (Safety evaluation; fasting, n=18): 16.7% (3)
Incidence of AE head discomfort (Safety evaluation; fasting, n=18): 5.6% (1)
Incidence of AE headache (Safety evaluation; fasting, n=18): 27.8% (5)
Incidence of AE protein urine presence (Safety evaluation; fasting, n=18): 16.7% (3)
Incidence of AEs (subjects with any AE) (Safety evaluation; high-fat meal, 12/17 subjects): 70.6%
Incidence of AE blood fibrinogen decreased (Safety evaluation; high-fat meal, n=17): 23.5% (4)
Incidence of AE dizziness (Safety evaluation; high-fat meal, n=17): 0% (0)
Incidence of AE head discomfort (Safety evaluation; high-fat meal, n=17): 11.8% (2)
Incidence of AE headache (Safety evaluation; high-fat meal, n=17): 47.1% (8)
Incidence of AE protein urine presence (Safety evaluation; high-fat meal, n=17): 0% (0)
Subjects with a CTCAE grade 2 AE (headache); all other AEs grade 1 (Safety evaluation; low-fat meal): 1 subject
Incidence of AEs (subjects with any AE) (Safety evaluation; low-fat meal, 15/18 subjects): 83.3%
Incidence of AE blood fibrinogen decreased (Safety evaluation; low-fat meal, n=18): 27.8% (5)
Incidence of AE dizziness (Safety evaluation; low-fat meal, n=18): 11.1% (2)
Incidence of AE head discomfort (Safety evaluation; low-fat meal, n=18): 11.1% (2)
Incidence of AE headache (Safety evaluation; low-fat meal, n=18): 44.4% (8)
Incidence of AE protein urine presence (Safety evaluation; low-fat meal, n=18): 5.6% (1)
Efficacy compared with capmatinib and crizotinib [3]: comparable with that of capmatinib at 15 mg/kg and crizotinib at 50 mg/kg
Tmax ([4]; male, human, plasma, po, 300 mg): 4 h
AUC(0-inf) ([4]; male, human, plasma, po, 300 mg, AUC0-inf (geometric mean), single oral 300 mg, fasting, n=17, bioavailability analysis set): 25300 ng·h/mL
AUC(0-inf) ([4]; male, human, plasma, po, 300 mg, AUC0-inf (geometric mean), single oral 300 mg, high-fat meal, n=17, bioavailability analysis set): 59700 ng·h/mL
AUC(0-inf) ([4]; male, human, plasma, po, 300 mg, AUC0-inf (geometric mean), single oral 300 mg, low-fat meal, n=17, bioavailability analysis set): 55300 ng·h/mL
AUC(0-inf) ([4]; male, human, plasma, po, 300 mg, AUC0-inf, mean (SD), single oral 300 mg, fasting, n=18): 27700 ng·h/mL
AUC(0-inf) ([4]; male, human, plasma, po, 300 mg, AUC0-inf, mean (SD), single oral 300 mg, high-fat meal, n=17): 65100 ng·h/mL
AUC(0-inf) ([4]; male, human, plasma, po, 300 mg, AUC0-inf, mean (SD), single oral 300 mg, low-fat meal, n=18): 60500 ng·h/mL
AUC(0-t) ([4]; male, human, plasma, po, 300 mg, AUC0-t (geometric mean), single oral 300 mg, fasting, n=17, bioavailability analysis set): 24800 ng·h/mL
AUC(0-t) ([4]; male, human, plasma, po, 300 mg, AUC0-t (geometric mean), single oral 300 mg, high-fat meal, n=17, bioavailability analysis set): 58900 ng·h/mL
AUC(0-t) ([4]; male, human, plasma, po, 300 mg, AUC0-t (geometric mean), single oral 300 mg, low-fat meal, n=17, bioavailability analysis set): 54300 ng·h/mL
AUC(0-t) ([4]; male, human, plasma, po, 300 mg, AUC0-t, mean (SD), single oral 300 mg, fasting, n=18): 27200 ng·h/mL
AUC(0-t) ([4]; male, human, plasma, po, 300 mg, AUC0-t, mean (SD), single oral 300 mg, high-fat meal, n=17): 64100 ng·h/mL
AUC(0-t) ([4]; male, human, plasma, po, 300 mg, AUC0-t, mean (SD), single oral 300 mg, low-fat meal, n=18): 59600 ng·h/mL
Cmax ([4]; male, human, plasma, po, 300 mg, Cmax (geometric mean), single oral 300 mg, fasting, n=17, bioavailability analysis set): 824 ng/mL
Cmax ([4]; male, human, plasma, po, 300 mg, Cmax (geometric mean), single oral 300 mg, high-fat meal, n=17, bioavailability analysis set): 1610 ng/mL
Cmax ([4]; male, human, plasma, po, 300 mg, Cmax (geometric mean), single oral 300 mg, low-fat meal, n=17, bioavailability analysis set): 1600 ng/mL
Cmax ([4]; male, human, plasma, po, 300 mg, Cmax, mean (SD), single oral 300 mg, fasting, n=18): 869 ng/mL
Cmax ([4]; male, human, plasma, po, 300 mg, Cmax, mean (SD), single oral 300 mg, high-fat meal, n=17): 1730 ng/mL
Cmax ([4]; male, human, plasma, po, 300 mg, Cmax, mean (SD), single oral 300 mg, low-fat meal, n=18): 1750 ng/mL
half-life ([4]; male, human, plasma, po, 300 mg, Mean t1/2 under different meal conditions, single oral 300 mg, low-fat meal, high-fat meal and fasted groups): 24.7 to 26.1 h
half-life ([4]; male, human, plasma, po, 300 mg, t1/2, mean (SD), single oral 300 mg, fasting, n=18): 26.1 h
half-life ([4]; male, human, plasma, po, 300 mg, t1/2, mean (SD), single oral 300 mg, high-fat meal, n=17): 24.7 h
half-life ([4]; male, human, plasma, po, 300 mg, t1/2, mean (SD), single oral 300 mg, low-fat meal, n=18): 25.6 h
%CV (AUC0-inf), inter-subject variability [4, 5]: 44.0%
%CV (AUC0-t), inter-subject variability [4, 5]: 44.2%
%CV (Cmax), inter-subject variability [4, 5]: 34.3%
CL/F, mean (SD) [4, 5]: 12.8 (5.5) L/h
%CV (AUC0-inf), inter-subject variability [4, 6]: 35.3%
%CV (AUC0-t), inter-subject variability [4, 6]: 34.8%
%CV (Cmax), inter-subject variability [4, 6]: 30.5%
CL/F, mean (SD) [4, 6]: 5.7 L/h and 5.7 (4.2) L/h
Tmax, median (range) [4, 6]: 4.0 (2.0–12.0) h
%CV (AUC0-inf), inter-subject variability [4, 7]: 31.6%
%CV (AUC0-t), inter-subject variability [4, 7]: 31.5%
%CV (Cmax), inter-subject variability [4, 7]: 30.2%
CL/F, mean (SD) [4, 7]: 6.3 L/h and 6.3 (5.8) L/h
Tmax, median (range) [4, 7]: 4.0 (2.0–8.0) h
AUC0-inf geometric mean ratio (90% CI) of high-fat meal vs fasting [4, 8]: 235.9% (207.5–268.3%)
AUC0-inf geometric mean ratio (90% CI) of low-fat meal vs fasting [4, 8]: 218.3% (192.0–248.3%)
AUC0-t geometric mean ratio (90% CI) of high-fat meal vs fasting [4, 8]: 237.4% (208.7–270.0%)
AUC0-t geometric mean ratio (90% CI) of low-fat meal vs fasting [4, 8]: 219.2% (192.7–249.3%)
Cmax geometric mean ratio (90% CI) of high-fat meal vs fasting [4, 8]: 194.8% (174.3–217.7%)
Cmax geometric mean ratio (90% CI) of low-fat meal vs fasting [4, 8]: 194.6% (174.1–217.5%)

C[C@@H](Oc1cc(-c2cnn(C3CCNCC3)c2)cnc1N)c1c(Cl)ccc(F)c1Cl [crizotinib]
Effect of food on bioavailability [1]: unaffected by food
